A3A deaminase = inhibitors of human APOBEC3A DNA deaminase. P31941. recombinant A3A, FAM/TAMRA ssDNA deamination fluorescence. inhibition, % at 20 µM. 330,000 compounds, 0.41% hits. AID 493011;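 active = at least 40% inhibition at 20 µM here, with at most 30% in a related deaminase screen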;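 also: plate controls were A3A with DMSO for no effect and wells lacking A3A enzyme for full effect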
ABHD5-PLIN5 inh = blocks binding of human ABHD5 to perilipin-5. 360,000 compounds, 0.78% hits. inhibition, % at 4 µM. Q00G26+Q8WTS1. Split G. princeps luciferase complementation, luminescence, 4 h;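 active = inhibition above the mean inhibition across every tested compound plus 3 SD, cut at about 22% in these data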;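 also: 0% = DMSO only wells and the 100% control is not disclosed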
APOBEC3G inh = blocks human APOBEC3G single-stranded DNA deamination | Q9HC16 | recombinant A3G, ssDNA deamination FAM/TAMRA fluorescence | inhibition, % at 20 µM | 330,000 compounds, 0.28% hits;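 active = inhibition of at least 40% at 20 µM, with no more than 30% in the related APOBEC3A deaminase screen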;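 also: plate controls were DMSO wells with A3G for no effect and wells lacking A3G enzyme for full effect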
PRMT1 FP inh = inhibitors of human PRMT1. Q99873. recombinant PRMT1, activity-based probe fluorescence polarization. inhibition, % at 2.79 µM. 370,000 compounds, 1.3% hits;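 active = inhibition above about 21% made by adding two undisclosed values, limit read from the data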
HCV NS3 hel inh = HCV NS3 helicase inhibition. NS3 helicase DNA unwinding, Cy5 molecular beacon fluorescence. inhibition, % at 10.9 µM. 290,000 compounds, 0.56% hits;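 active = inhibition above the mean of all tested compounds plus 3 SD, set per campaign, cut at about 35% in these data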;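 also: 0% = DMSO wells and 100% = thioflavine S control wells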
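System: NS3 helicase fragment of HCV / Schedule: 1 h at 25 °C / Control set: DMSO alone as 0% and 110 µM thioflavine S as 100% / Reagent: Cy5/quencher beacon DNA duplex and ATP to start / Technique: Cy5 fluorescence / Replication: singlicate / Evaluation: % inhibition of end-to-start signal ratio versus controls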
core dimer inh = HCV core protein dimerization inhibition; TR-FRET GST/Flag-core106 dimerization, 1536-well; inhibition, % at 5 µM; 300,000 compounds, 0.33% hits; AID 1899;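 active = inhibition above the mean of all tested compounds plus 3 SD, set per screening campaign, cut at about 45% in these data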
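System: GST-tagged and Flag-tagged HCV core protein residues 1-106 / Input: core106 proteins, GST 13.5 nM and Flag 17 nM / Buffer or medium: KF-containing HEPES buffer, pH 7.45, DTT, CHAPS, BSA / Probe or stimulus: Eu-anti-GST and XL665-anti-Flag labelled anti-tag antibodies / Schedule: 4 h, 22.5 °C incubation / Technique: TR-FRET 671 and 617 nm emission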
Starred values were filed as active, the others as inactive; · = not tested or not shown. Only some compounds are listed: those with a hit (about 2.9% of all), similar ones and a draw of the others.

SMILES	A3A deaminase	ABHD5-PLIN5 inh	APOBEC3G inh	PRMT1 FP inh	HCV NS3 hel inh	core dimer inh
CN(C)CCCN(C(=O)CCc1ccccc1)c1nc2ccc(F)cc2s1	-1.8	11.7	-0.1	-0.5	-71.9	-0.5
O=C(CN1C(=O)S/C(=C\c2ccccc2Cl)C1=O)NCCCn1ccnc1	-3.1	6.5	0.9	23.9*	-17.3	-0.8
O=C(O)/C=C/C(=O)Nc1c(F)cccc1F	-1.1	15.7	-3.9	22.1*	1.9	-2.2
COc1cccc2c(SCC(=O)N/N=C/c3ccc(O)c(O)c3)cc(C)nc12	·	-0.9	·	29.2*	-5.7	9.8
Cc1c(C(=O)Nc2ccccc2F)sc2ncn(CC(=O)N3CCOCC3)c(=O)c12	-10.4	4.7	-6.5	-1.1	7.0	5.5
C[n+]1c2n(c3ccccc31)N=C(c1ccc(-c3ccccc3)cc1)CS2	-4.1	12.2	-11.7	4.9	-26.3	-0.6
Cc1ccc(Cn2c(C(CO)Nc3nc(-c4ccc(Cl)c([N+](=O)[O-])c4)cs3)nc3ccccc32)cc1 (stereo not drawn)	0.4	-4.9	2.8	5.5	·	2.7
N#Cc1cccc(C=C(C(=O)c2ccccc2)c2ccccc2)c1	·	22.0*	·	2.2	·	·
CCN=C1NN=C(c2cc(C)n(Cc3ccco3)c2C)CS1	0.5	6.5	2.0	1.1	29.4	48.3*
Cc1onc(-c2ccccc2)c1C(=O)N(CC(C)C)c1c(N)n(CC(C)C)c(=O)[nH]c1=O	-1.3	-6.5	-5.8	-3.5	·	·
O=C1CC(N2CCN(Cc3ccc4c(c3)OCO4)CC2)C(=O)N1c1cccc(Cl)c1 (stereo not drawn)	-4.1	2.4	-6.1	2.1	5.4	1.5
Cc1cccc(C)c1NC(=O)c1nc(S(=O)(=O)Cc2ccccc2)ncc1Cl	-3.8	71.1*	-3.5	15.6	-5.6	9.9
COC(=O)[C@]12C[C@H](CC(=O)NCCCN3CCCC3=O)C(=O)N(Cc3ccco3)C1=C[C@H](COCc1ccccc1)O[C@@H]2C	·	·	·	1.7	·	·
CCN(CC)C(=O)c1cccc(-c2csc(C(O)c3cccc(Cl)c3)n2)c1 (stereo not drawn)	·	-2.4	·	2.2	·	·
NC(=O)[C@H]1CC2(CC(c3cccc(NC(=O)CC(c4ccccc4)c4ccccc4)c3)=NO2)CN1C(=O)c1ccccc1C(=O)c1ccccc1 (stereo partly drawn)	-3.6	17.3	-3.2	0.1	·	46.3*
O=C1c2cccc3c(N4CCCCC4)ccc(c23)C(=O)N1c1cccc(O)c1	-13.3	-1.2	-30.5	10.3	-0.7	0.2
C=CCN=C1NC(c2ccc(C(F)(F)F)cc2)C(C(=O)OC)=C(C)N1C (stereo not drawn)	·	·	·	-0.5	·	·
O=C(C[n+]1cc(-c2ccc(Cl)c(Cl)c2)n2c1CCC2)N1c2ccccc2Sc2ccccc21	1.8	33.7*	-4.2	-3.9	-77.0	-2.4
O=C(N/N=C/c1ccc([N+](=O)[O-])o1)c1cc(-c2ccc(-c3ccccc3)cc2)nc2ccccc12	5.5	1.1	-1.6	1.6	-8.4	67.0*
CCn1c2ccccc2c2cc(C=Nn3c(-c4ccccc4C)n[nH]c3=S)ccc21	·	·	·	22.7*	·	·
CC1(C)CC(N2CCOCC2)=CC(=S)N1	·	-21.2	·	·	·	·
O=C(c1ccc(O)cc1)c1ccc(O)cc1O	-0.1	-5.4	-4.6	1.6	0.4	-0.4
Cc1ccc(-c2ccc3c(c2)S(=O)(=O)c2ccccc2C3=O)cc1	6.7	·	-10.4	·	·	8.8
Cc1cc(C)c2sc(NNC(=O)c3ccc(S(=O)(=O)N4CCc5ccccc5C4)cc3)nc2c1	4.4	29.6*	4.9	1.5	3.6	64.2*
Cn1c2ccc(F)cc2c2ncn(Cc3ccco3)c(=O)c21	-4.4	2.8	-7.4	21.9*	1.2	-5.5
CCc1ccc(S(=O)(=O)NC(=S)NC2CCCCC2)cc1	-2.7	-5.0	3.2	0.8	0.8	0.6
CCC1(CC)NC(=O)N(CC(=O)Nc2sc3c(c2C(N)=O)CCC3)C1=O	17.0	8.4	20.5	1.7	28.9	82.6*
OCC[C@@H]1C[C@H](O)[C@@H](O)[C@@]2(OCCc3cc(Cl)ccc32)O1	·	-0.3	·	-0.6	·	·
CC(C)CNC(=O)NC(=O)COC(=O)Cn1cnc2ccccc2c1=O	-6.9	0.0	-6.5	-3.3	5.1	-2.8
